Test results from ChEMBL document CHEMBL4725336, “Anti-cancer potential of (1,2-dihydronaphtho[2,1-b]furan-2-yl)methanone derivatives” (Bioorg Med Chem Lett, 2020).
Activity calls are given as the source filed them. The rule behind the calls is not given here.

What was measured:
MDA-MB-468 [1] = test: Induction of mitochondrial membrane potential loss in human MDA-MB-468 cells by JC-1 staining based analysis; format: functional, cell-based; details: dose microM 10-30
Method in brief: (§1)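 Cells were given 10, 20 and 30 μM and stained with JC-1. Mitochondrial membrane potential change was read as the shift from red to green fluorescence, i.e. the red/green ratio, across concentration and time.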

MDA-MB-468 [2] = test: Antiproliferative activity against human MDA-MB-468 cells assessed as inhibition of cell proliferation by MTT assay; format: functional; details: read-out: LD50 (the source's name)
Method in brief: (§2)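 MTT proliferation assay; cells exposed to compounds across 0-50 μM; LD50 derived from dose-dependent survival. Triple-negative MDA-MB-468, MDA-MB-231 and 4T1, ER+/PR+ MCF-7, and non-cancerous lung fibroblast WI-38 tested.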

MCF7 [3] = test: Antiproliferative activity against human MCF7 cells assessed as inhibition of cell proliferation by MTT assay; format: functional; details: read-out: LD50 (the source's name); method in brief: as §2
[4] = Cytotoxicity against human WI-38 cells assessed as inhibition of cell proliferation by MTT assay; format: cell-based; details: read-out: LD50 (the source's name); method in brief: as §2
[5] = Selectivity index, ratio of LD50 for human WI-38 cells to LD50 for human MDA-MB-468 cells assessed as inhibition of cell proliferation by MTT assay; format: toxicity; details: WI-38 cells and MDA-MB-468 cells, read-out: Selectivity Index
Method in brief: (§3)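 MTT proliferation assay on cells treated with 0–50 μM. LD50 was derived for each cell line, and the selectivity index was calculated as WI-38 LD50 divided by cancer-cell LD50.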

[6] = Selectivity index, ratio of LD50 for human WI-38 cells to LD50 for human MCF7 cells assessed as inhibition of cell proliferation by MTT assay; format: toxicity; details: WI-38 cells and MCF7 cells, read-out: Selectivity Index; method in brief: as §3
4T1 = test: Antiproliferative activity against mouse 4T1 cells assessed as inhibition of cell proliferation by MTT assay; format: functional; details: read-out: LD50 (the source's name); method in brief: as §2
[7] = Selectivity index, ratio of LD50 for human WI-38 cells to LD50 for mouse 4T1 cells assessed as inhibition of cell proliferation by MTT assay
Method in brief: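 Selectivity index computed as MTT-derived LD50 in non-cancerous WI-38 lung fibroblasts divided by LD50 in the cancer line (cells exposed to 0-50 μM).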

MDA-MB-231 = test: Antiproliferative activity against human MDA-MB-231 cells assessed as inhibition of cell proliferation by MTT assay; format: functional; details: read-out: LD50 (the source's name); method in brief: as §2
[8] = Selectivity index, ratio of LD50 for human WI-38 cells to LD50 for human MDA-MB-231 cells assessed as inhibition of cell proliferation by MTT assay; format: toxicity; details: WI-38 cells and MDA-MB-231 cells, read-out: Selectivity Index
MDA-MB-468 [9] = test: Induction of apoptosis in human MDA-MB-468 cells at 30 uM measured after 24 hrs by annexinV-FITC/propidium iodide staining based flow cytometry analysis relative to control; format: functional
Method in brief: (§4)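 Cells were treated with 0, 10, 20 and 30 μM for 24 h, then stained with Annexin V-FITC/PI. Apoptotic cells were quantified by flow cytometry from dot plots against untreated cells.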

MDA-MB-468 [10] = test: Induction of apoptosis in human MDA-MB-468 cells measured after 24 hrs by annexinV-FITC/propidium iodide staining based flow cytometry analysis; format: functional, cell-based; details: dose microM 10-30, time 24.0 hrs; method in brief: as §4
MCF7 [11] = test: Induction of apoptosis in human MCF7 cells measured after 24 hrs by annexinV-FITC/propidium iodide staining based flow cytometry analysis; format: functional, cell-based; details: dose microM 10-30, time 24.0 hrs; method in brief: as §4
MCF7 [12] = test: Induction of apoptosis in human MCF7 cells at 30 uM measured after 24 hrs by annexinV-FITC/propidium iodide staining based flow cytometry analysis relative to control; format: functional; method in brief: as §4
WI-38 [13] = test: Induction of apoptosis in human WI-38 cells at 10 to 30 uM measured after 24 hrs by annexinV-FITC/propidium iodide staining based flow cytometry analysis; format: cell-based; details: wi-38, 24 h, dose 10-30 µM; method in brief: as §4
MDA-MB-468 [14] = test: Induction of ROS generation in human MDA-MB-468 cells assessed as increase in fluorescence intensity after 12 hrs by DCFDA staining based microscopy analysis; format: functional, cell-based; details: dose microM 10-30, time 12.0 hrs
Method in brief: (§5)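 Cells were exposed to 0, 10, 20 or 30 μM for 12 h, then stained with DCFDA (100 μM) for 30 min. Green fluorescence was imaged by microscopy and intensity was also read spectrophotometrically. Data are the mean of three experiments ±SD.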

MCF7 [15] = test: Induction of ROS generation in human MCF7 cells assessed as increase in fluorescence intensity after 12 hrs by DCFDA staining based microscopy analysis; format: functional, cell-based; details: dose microM 10-30, time 12.0 hrs; method in brief: as §5
MDA-MB-468 [16] = test: Induction of ROS generation in human MDA-MB-468 cells assessed as increase in fluorescence intensity at 10 to 30 uM after 12 hrs in presence of ROS scavenger NAC by DCFDA staining based microscopy analysis; format: functional, cell-based; details: dose microM 10-30, time 12.0 hrs
Method in brief: (§6)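 Cells were pre-treated with 10 mM N-acetyl cysteine (ROS scavenger), then given 10, 20 or 30 μM for 12 h. They were stained with 100 μM DCFDA for 30 min and read by fluorescence microscopy and spectrophotometric intensity. Three experiments, mean ±SD.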

MCF7 [17] = test: Induction of ROS generation in human MCF7 cells assessed as increase in fluorescence intensity at 10 to 30 uM after 12 hrs in presence of ROS scavenger NAC by DCFDA staining based microscopy analysis; format: functional, cell-based; details: dose microM 10-30, time 12.0 hrs; method in brief: as §6
WI-38 [18] = test: Induction of ROS generation in human WI-38 cells assessed as increase in fluorescence intensity at 10 to 30 uM after 12 hrs by DCFDA staining based microscopy analysis; format: cell-based; details: wi-38, 12 h, dose 10-30 µM; method in brief: as §5
MDA-MB-468 [19] = test: Induction of mitochondrial membrane potential loss in human MDA-MB-468 cells at 10 to 30 uM by JC-1 staining based analysis; format: functional, cell-based; details: dose microM 10-30, TDE = time-dependent effect; method in brief: as §1
MCF7 [20] = test: Induction of mitochondrial membrane potential loss in human MCF7 cells at 10 to 30 uM by JC-1 staining based analysis; format: functional, cell-based; details: dose microM 10-30, TDE = time-dependent effect; method in brief: as §1
MCF7 [21] = test: Induction of mitochondrial membrane potential loss in human MCF7 cells by JC-1 staining based analysis; format: functional, cell-based; details: dose microM 10-30; method in brief: as §1
WI-38 [22] = test: Induction of mitochondrial membrane potential loss in human WI-38 cells at 10 to 30 uM by JC-1 staining based analysis; format: cell-based; details: wi-38, 30 µM, dose 10-30 µM; method in brief: as §1
MDA-MB-468 [23] = test: Induction of apoptosis in human MDA-MB-468 cells assessed as increase in p53 expression at 10 to 30 uM by Western blot analysis; format: functional, cell-based; details: dose microM 10-30
Method in brief: (§7)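 MDA-MB-468 cells were treated with 10, 20 and 30 μM. Bcl2, Bax, cleaved caspase-3, p53 and pBad were probed by Western blot, and band expression was quantified.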

MDA-MB-468 [24] = test: Induction of mitochondrial ROS production in human MDA-MB-468 cells at 10 to 30 uM by MitoSox red dye based spectrofluorimetric analysis; format: functional, cell-based; details: dose microM 10-30
Method in brief: (§8)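 Cells were treated at 10, 20 and 30 μM and stained with MitoSOX Red. Red fluorescence from oxidized product was imaged and its intensity measured spectroscopically. Mean of three experiments ±SD.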

MCF7 [25] = test: Induction of mitochondrial ROS production in human MCF7 cells at 10 to 30 uM by MitoSox red dye based spectrofluorimetric analysis; format: functional, cell-based; details: dose microM 10-30; method in brief: as §8
MDA-MB-468 [26] = test: Induction of DNA damage in human MDA-MB-468 cells assessed as tail length at 20 uM measured after 24 hrs by comet assay; format: functional
Method in brief: (§9)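 Cells given 0, 10, 20 and 30 μM; DNA strand breaks were assessed by single-cell gel electrophoresis (comet assay). Fragmented DNA migrates toward the anode, and tail length was measured against untreated cells.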

MDA-MB-468 [27] = test: Induction of DNA damage in human MDA-MB-468 cells assessed as tail length at 30 uM measured after 24 hrs by comet assay; format: functional; method in brief: as §9
MDA-MB-468 [28] = test: Induction of apoptosis in human MDA-MB-468 cells assessed as increase in BAX/Bcl2 expression ratio at 10 to 30 uM by Western blot analysis; format: functional, cell-based; details: dose microM 10-30; method in brief: as §7
MDA-MB-468 [29] = test: Induction of apoptosis in human MDA-MB-468 cells assessed as decrease in Bcl2 expression at 10 to 30 uM by Western blot analysis; format: functional, cell-based; details: dose microM 10-30; method in brief: as §7
MDA-MB-468 [30] = test: Induction of apoptosis in human MDA-MB-468 cells assessed as decrease in pBad expression at 10 to 30 uM by Western blot analysis; format: functional, cell-based; details: dose microM 10-30; method in brief: as §7
MDA-MB-468 [31] = test: Induction of apoptosis in human MDA-MB-468 cells assessed as activation of caspase-3 cleavage at 10 to 30 uM by Western blot analysis; format: functional, cell-based; details: dose microM 10-30; method in brief: as §7
MDA-MB-468 [32] = test: Induction of apoptosis in human MDA-MB-468 cells assessed as increase in cleaved caspase-3 expression at 10 to 30 uM in presence of pan-caspase inhibitor z-VAD-FMK by Western blot analysis; format: functional, cell-based; details: dose microM 10-30
Method in brief: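 MDA-MB-468 cells were exposed to the caspase inhibitor Z-VAD-FMK, then treated with 10, 20 or 30 μM. Cleaved caspase-3 was detected by Western blot and quantified.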

WI-38 [33] = test: Induction of apoptosis in human WI-38 cells assessed as increase in cleaved caspase-3 expression at 10 to 30 uM by Western blot analysis; format: cell-based; details: wi-38, 30 µM, dose 10-30 µM

## Cc1ccc(C(=O)[C@@H]2Cc3c(ccc4ccccc34)O2)cc1
MDA-MB-468 [1]
  Activity: Dose-dependent effect
MDA-MB-468 [2]
  CC50: 15 µM
MCF7 [3]
  CC50: 17 µM
[4]
  CC50: 58 µM
[5]
  selectivity ratio: 3.87
[6]
  selectivity ratio: 3.41
4T1
  CC50: 21 µM
[7]
  Selectivity Index: 2.76
MDA-MB-231
  CC50: 19 µM
[8]
  selectivity ratio: 3.05
MDA-MB-468 [9]
  Activity: 69%
MDA-MB-468 [10]
  Activity: Dose-dependent effect
MCF7 [11]
  Activity: Dose-dependent effect
MCF7 [12]
  Activity: 61%
WI-38 [13]
  Activity: Non-Toxic
MDA-MB-468 [14]
  Activity: Dose-dependent effect
MCF7 [15]
  Activity: Dose-dependent effect
MDA-MB-468 [16]
  Activity: inactive
MCF7 [17]
  Activity: inactive
WI-38 [18]
  Activity: Non-Toxic
MDA-MB-468 [19]
  Activity: Tde
MCF7 [20]
  Activity: Tde
MCF7 [21]
  Activity: Dose-dependent effect
WI-38 [22]
  Activity: Non-Toxic
MDA-MB-468 [23]
  Activity: Active
MDA-MB-468 [24]
  Activity: Active
MCF7 [25]
  Activity: Active
MDA-MB-468 [26]
  Activity: 32 µm
MDA-MB-468 [27]
  Activity: 63 µm
MDA-MB-468 [28]
  Activity: Active
MDA-MB-468 [29]
  Activity: Active
MDA-MB-468 [30]
  Activity: Active
MDA-MB-468 [31]
  Activity: Active
MDA-MB-468 [32]
  Activity: inactive
WI-38 [33]
  Activity: Non-Toxic
